One may read the inhibition as how much of the control response was suppressed.

This passage reports residual activity and inhibition results from ChEMBL document CHEMBL1681705, “Optimisation of ITK inhibitors through successive iterative design cycles” (Bioorg Med Chem Lett, 2011).

The target of assay [1] is Angiopoietin-1 receptor (Homo sapiens) (UniProt Q02763). Kind of assay: Inhibition of Tie2 at 0.1 uM; values are per cent of control.
In assay [2] the target is T1, Tyrosine-protein kinase ITK/TSK (Homo sapiens) (UniProt Q08881).
T1 sequence (whole entry): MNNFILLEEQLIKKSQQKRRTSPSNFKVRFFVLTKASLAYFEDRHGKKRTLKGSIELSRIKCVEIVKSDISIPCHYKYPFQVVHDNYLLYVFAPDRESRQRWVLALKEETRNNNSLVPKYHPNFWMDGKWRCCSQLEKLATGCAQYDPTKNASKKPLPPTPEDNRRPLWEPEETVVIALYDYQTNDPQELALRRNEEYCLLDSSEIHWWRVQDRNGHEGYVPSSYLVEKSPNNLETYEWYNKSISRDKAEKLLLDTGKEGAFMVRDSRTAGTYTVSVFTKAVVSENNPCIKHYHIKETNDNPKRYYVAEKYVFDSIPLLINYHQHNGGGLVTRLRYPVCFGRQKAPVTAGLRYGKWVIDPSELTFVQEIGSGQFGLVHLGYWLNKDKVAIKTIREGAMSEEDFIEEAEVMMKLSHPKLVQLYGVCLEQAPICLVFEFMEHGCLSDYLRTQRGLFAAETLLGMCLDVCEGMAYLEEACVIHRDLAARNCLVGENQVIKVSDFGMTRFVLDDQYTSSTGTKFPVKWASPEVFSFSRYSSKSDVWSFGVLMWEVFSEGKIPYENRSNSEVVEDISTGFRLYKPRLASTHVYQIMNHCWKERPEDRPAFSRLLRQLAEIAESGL
In words: Inhibition of Itk at 0.1 uM; values are per cent of control.

In assay [3] the target is MAP kinase-activated protein kinase 2 (Homo sapiens) (UniProt P49137). Kind of assay: Inhibition of MAPKAP-K2 at 0.1 uM; values are per cent of control.
Assay [4] concerns the target Macrophage colony-stimulating factor 1 receptor (Homo sapiens) (UniProt P07333). In words: Inhibition of Fms at 1 uM; values are per cent of control.
Assay [5] has as its target T2, Dual specificity mitogen-activated protein kinase kinase 7 (Homo sapiens) (UniProt O14733).
T2 sequence (whole entry): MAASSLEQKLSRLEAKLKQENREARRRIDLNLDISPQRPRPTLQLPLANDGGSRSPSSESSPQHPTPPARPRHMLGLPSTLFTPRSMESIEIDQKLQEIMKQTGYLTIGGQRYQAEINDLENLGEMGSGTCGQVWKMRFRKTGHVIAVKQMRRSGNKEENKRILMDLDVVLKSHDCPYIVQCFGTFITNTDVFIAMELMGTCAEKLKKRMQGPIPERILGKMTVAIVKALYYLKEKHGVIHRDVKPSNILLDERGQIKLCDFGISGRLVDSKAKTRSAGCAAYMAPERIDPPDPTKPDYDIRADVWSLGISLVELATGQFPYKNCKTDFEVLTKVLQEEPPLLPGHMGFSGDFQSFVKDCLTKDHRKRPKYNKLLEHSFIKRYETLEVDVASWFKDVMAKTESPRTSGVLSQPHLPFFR
In words: Inhibition of MKK7beta at 1 uM. An outline of the steps:
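Single-point screen within a 108-kinase selectivity panel. Each kinase was tested with inhibitor at 0.1 and 1.0 micromolar, and activity was recorded as percent inhibition.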

The target in assay [6] is Fibroblast growth factor receptor 4 (Homo sapiens) (UniProt P22455). In words: Inhibition of FGFR4 at 0.1 uM; values are per cent of control.
Assay [7] is described as follows: Inhibition of ROCK1 at 0.1 uM; values are per cent of control.
For assay [8], the target named is T3, Mitogen-activated protein kinase 12 (Homo sapiens) (UniProt P53778).
T3 sequence (whole entry): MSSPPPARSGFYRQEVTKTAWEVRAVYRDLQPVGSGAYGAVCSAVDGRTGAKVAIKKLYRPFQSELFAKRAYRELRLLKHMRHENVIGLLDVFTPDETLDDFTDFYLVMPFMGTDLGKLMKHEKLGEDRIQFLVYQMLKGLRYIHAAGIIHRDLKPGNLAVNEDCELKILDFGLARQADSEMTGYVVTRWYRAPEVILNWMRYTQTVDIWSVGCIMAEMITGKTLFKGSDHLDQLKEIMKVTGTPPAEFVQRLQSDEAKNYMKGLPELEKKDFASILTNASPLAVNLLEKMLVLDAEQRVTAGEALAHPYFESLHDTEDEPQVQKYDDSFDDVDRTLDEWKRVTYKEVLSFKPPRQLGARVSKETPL
In words: Inhibition of SAPK3 at 0.1 uM; values are per cent of control.

For assay [9], the target named is Tyrosine-protein kinase Fes/Fps (Homo sapiens) (UniProt P07332). Kind of assay: Inhibition of Fes at 1 uM; values are per cent of control.
Assay [10] deals with Calcium/calmodulin-dependent protein kinase type 1 (Homo sapiens) (UniProt Q14012). In words: Inhibition of CaMK1 at 0.1 uM; values are per cent of control.
A short description of assay [11]: Inhibition of MAPK2 at 0.1 uM. The settings on record: values are per cent of control.
Assay [12] concerns the target ALK tyrosine kinase receptor (Homo sapiens) (UniProt Q9UM73). Kind of assay: Inhibition of ALK at 0.1 uM; values are per cent of control.
For assay [13], the target named is Ephrin type-A receptor 7 (Homo sapiens) (UniProt Q15375). In words: Inhibition of EphA7 at 1 uM; values are per cent of control.
Assay [14] concerns the target Serine/threonine-protein kinase SIK1 (Homo sapiens) (UniProt P57059). Kind of assay: Inhibition of SIK at 0.1 uM; values are per cent of control.
Assay [15] concerns the target Serine/threonine-protein kinase 33 (Homo sapiens) (UniProt Q9BYT3). Kind of assay: Inhibition of STK33 at 0.1 uM; values are per cent of control.

Chain of Serine/threonine-protein kinase 33 (Homo sapiens) (Q9BYT3 whole entry, looked up): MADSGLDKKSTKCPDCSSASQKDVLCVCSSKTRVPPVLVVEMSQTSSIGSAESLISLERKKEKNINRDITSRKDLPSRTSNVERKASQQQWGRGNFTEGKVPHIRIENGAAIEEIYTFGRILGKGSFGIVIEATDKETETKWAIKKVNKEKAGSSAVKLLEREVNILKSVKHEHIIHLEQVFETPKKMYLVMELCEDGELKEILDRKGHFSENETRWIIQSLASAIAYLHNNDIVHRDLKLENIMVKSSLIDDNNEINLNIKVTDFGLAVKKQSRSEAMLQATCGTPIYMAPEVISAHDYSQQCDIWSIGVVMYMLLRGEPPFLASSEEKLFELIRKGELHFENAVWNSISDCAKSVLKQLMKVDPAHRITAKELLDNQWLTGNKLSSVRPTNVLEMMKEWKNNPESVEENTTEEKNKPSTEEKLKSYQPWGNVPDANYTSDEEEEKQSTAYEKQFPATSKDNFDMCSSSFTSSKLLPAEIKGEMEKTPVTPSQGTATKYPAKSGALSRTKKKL
Chain of MAP kinase-activated protein kinase 2 (Homo sapiens) (P49137 whole entry, looked up): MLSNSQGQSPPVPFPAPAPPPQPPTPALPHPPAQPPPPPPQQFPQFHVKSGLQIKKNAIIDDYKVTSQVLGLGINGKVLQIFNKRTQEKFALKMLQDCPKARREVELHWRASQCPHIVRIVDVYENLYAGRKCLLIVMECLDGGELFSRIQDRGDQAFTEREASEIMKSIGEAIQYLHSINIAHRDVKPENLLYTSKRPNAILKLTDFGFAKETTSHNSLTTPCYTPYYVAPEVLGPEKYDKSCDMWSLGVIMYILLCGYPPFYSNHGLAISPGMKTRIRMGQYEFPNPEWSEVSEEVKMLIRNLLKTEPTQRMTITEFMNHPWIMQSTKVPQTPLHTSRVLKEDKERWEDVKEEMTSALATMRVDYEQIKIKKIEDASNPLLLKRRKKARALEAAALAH
Chain of Tyrosine-protein kinase Fes/Fps (Homo sapiens) (P07332 whole entry): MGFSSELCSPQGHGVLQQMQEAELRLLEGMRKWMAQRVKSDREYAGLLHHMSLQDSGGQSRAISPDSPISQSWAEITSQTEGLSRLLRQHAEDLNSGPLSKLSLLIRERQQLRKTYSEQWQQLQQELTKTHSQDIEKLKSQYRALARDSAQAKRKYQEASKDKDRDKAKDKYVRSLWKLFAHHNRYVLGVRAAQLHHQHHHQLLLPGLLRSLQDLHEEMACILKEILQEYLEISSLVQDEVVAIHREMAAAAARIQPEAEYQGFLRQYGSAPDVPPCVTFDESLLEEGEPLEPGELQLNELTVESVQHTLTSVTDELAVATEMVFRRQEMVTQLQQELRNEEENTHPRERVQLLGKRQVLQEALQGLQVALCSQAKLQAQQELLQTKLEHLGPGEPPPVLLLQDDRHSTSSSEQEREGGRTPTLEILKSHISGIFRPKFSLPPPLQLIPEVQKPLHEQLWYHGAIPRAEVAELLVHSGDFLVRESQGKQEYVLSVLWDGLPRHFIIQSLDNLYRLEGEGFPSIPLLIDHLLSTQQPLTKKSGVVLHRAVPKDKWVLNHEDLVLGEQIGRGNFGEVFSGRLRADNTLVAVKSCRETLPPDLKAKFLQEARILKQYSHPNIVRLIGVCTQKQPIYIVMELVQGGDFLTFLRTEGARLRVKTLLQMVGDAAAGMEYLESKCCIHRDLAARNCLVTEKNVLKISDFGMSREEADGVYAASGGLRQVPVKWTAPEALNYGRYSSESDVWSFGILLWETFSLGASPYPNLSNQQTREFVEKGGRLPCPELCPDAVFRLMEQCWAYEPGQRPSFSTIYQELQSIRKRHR
Chain of Calcium/calmodulin-dependent protein kinase type 1 (Homo sapiens) (Q14012 whole entry, looked up): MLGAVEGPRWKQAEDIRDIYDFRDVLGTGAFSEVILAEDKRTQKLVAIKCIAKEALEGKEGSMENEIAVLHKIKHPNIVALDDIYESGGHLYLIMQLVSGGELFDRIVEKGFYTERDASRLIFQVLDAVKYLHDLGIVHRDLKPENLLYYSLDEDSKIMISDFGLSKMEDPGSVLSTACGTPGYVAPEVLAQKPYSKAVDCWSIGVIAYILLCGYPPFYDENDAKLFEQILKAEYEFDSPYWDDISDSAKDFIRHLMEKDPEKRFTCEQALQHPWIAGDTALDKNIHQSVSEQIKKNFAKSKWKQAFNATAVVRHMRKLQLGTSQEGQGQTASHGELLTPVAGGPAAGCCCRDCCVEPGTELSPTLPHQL
Chain of Macrophage colony-stimulating factor 1 receptor (Homo sapiens) (P07333 whole entry): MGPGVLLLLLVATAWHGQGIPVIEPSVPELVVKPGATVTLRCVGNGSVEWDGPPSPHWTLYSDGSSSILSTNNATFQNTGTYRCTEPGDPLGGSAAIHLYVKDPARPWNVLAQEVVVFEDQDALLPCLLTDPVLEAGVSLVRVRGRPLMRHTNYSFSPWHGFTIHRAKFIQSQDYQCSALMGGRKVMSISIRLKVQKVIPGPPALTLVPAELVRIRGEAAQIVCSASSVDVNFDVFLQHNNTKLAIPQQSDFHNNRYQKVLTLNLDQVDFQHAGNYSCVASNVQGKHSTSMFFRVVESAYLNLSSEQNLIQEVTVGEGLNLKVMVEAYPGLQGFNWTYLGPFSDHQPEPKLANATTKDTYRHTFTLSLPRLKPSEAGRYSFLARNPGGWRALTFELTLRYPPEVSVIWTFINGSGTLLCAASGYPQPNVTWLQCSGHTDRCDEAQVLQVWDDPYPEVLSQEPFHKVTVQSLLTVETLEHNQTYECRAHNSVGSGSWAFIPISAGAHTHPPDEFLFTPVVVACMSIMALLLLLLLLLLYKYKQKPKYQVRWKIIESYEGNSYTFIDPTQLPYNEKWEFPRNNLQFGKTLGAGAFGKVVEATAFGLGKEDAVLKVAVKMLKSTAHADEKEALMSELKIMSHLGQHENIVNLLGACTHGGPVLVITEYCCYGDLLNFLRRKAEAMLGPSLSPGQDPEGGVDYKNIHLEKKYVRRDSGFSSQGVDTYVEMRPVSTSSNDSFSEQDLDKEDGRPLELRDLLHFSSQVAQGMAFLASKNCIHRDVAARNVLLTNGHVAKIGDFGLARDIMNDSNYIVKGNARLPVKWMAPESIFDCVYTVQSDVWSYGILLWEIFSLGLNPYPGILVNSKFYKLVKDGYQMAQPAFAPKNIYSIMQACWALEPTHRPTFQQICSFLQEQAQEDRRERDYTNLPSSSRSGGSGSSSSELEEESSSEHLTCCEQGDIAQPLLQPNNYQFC
Chain of ALK tyrosine kinase receptor (Homo sapiens) (Q9UM73 19-1620 limits assumed): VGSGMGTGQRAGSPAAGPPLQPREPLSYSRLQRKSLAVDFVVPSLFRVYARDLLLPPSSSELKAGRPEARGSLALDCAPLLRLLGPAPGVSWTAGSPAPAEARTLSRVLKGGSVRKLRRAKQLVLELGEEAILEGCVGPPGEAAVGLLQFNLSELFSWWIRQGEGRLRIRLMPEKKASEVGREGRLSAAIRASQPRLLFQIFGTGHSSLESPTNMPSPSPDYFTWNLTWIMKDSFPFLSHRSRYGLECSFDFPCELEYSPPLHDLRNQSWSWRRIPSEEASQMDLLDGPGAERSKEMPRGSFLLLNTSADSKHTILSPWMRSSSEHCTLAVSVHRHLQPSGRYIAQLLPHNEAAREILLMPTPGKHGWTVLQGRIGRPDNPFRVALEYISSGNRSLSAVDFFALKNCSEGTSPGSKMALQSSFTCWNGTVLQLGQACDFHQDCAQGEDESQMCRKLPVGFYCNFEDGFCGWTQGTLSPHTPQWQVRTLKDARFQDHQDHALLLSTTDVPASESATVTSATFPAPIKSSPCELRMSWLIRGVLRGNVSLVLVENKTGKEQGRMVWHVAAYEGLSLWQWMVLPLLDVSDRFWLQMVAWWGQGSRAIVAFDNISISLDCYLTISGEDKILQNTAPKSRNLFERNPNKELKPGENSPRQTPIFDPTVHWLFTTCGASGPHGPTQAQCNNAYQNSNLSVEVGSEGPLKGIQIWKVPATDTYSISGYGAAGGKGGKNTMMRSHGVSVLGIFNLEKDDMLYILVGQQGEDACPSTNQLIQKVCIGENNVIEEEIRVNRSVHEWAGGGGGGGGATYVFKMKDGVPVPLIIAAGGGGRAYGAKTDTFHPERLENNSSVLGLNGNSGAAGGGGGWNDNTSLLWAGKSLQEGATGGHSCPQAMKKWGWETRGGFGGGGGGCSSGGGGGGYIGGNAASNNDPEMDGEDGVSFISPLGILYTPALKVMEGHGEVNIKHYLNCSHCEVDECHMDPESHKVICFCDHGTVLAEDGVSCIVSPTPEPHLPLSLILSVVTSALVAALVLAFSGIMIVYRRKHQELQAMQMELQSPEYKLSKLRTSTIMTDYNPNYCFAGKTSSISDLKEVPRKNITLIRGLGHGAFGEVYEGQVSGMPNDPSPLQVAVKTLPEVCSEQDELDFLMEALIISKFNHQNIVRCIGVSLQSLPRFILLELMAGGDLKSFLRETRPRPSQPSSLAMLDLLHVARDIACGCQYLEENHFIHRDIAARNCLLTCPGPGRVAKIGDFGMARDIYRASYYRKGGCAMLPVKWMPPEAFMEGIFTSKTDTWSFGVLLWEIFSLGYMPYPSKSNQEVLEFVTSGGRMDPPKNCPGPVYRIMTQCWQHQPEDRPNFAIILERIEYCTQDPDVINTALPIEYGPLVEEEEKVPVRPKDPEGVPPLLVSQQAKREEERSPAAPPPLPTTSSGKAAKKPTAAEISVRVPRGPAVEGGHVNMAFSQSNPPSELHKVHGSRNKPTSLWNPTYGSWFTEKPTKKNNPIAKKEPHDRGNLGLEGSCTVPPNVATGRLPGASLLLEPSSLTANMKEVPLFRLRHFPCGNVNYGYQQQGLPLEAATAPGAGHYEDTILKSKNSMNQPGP

Turning to `Cc1ccc2cc(-c3n[nH]c4ccc(NC5CCNC5)cc34)[nH]c2c1` (stereo not given), the residual activity is 17% in assay [1]; 41% in assay [2]; 98% in assay [3]; 10% in [4]; 63% in [6]; 47% in [7]. Further, the residual activity stood at 92% in assay [8]; 0% in assay [9]; 36% in assay [10]; 108% in assay [11]; 27% in assay [12]; 16% in assay [13]. Also, the residual activity in assay [14] stood at 18%; in assay [15] it was 76%. Also, the inhibition in assay [5] was 52%.
As to `Cc1ccc2cc(-c3n[nH]c4ccc(NC5CCN(Cc6ccccc6)CC5)cc34)[nH]c2c1`, the residual activity in [1] worked out at 83%; in assay [2] it was 14%; in [3] it was 104%; in [4] it was 20%; in assay [6], 65%; in [7], 92%. In addition, the residual activity in assay [8] came out at 104%; in assay [9], 1%; in assay [10], 89%; in assay [11], 100%; in assay [12], 47%; in assay [13] it was 16%. The residual activity was 43% in [14] and 13% in assay [15]. In assay [5], this compound had an inhibition of 95%.
